Test results published in ChEMBL document CHEMBL4145690, “Rational Design and Structure Validation of a Novel Peptide Inhibitor of the Adenomatous-Polyposis-Coli (APC)-Rho-Guanine-Nucleotide-Exchange-Factor-4 (Asef) Interaction” (J Med Chem, 2018).
*1 amine or outer side, *2 acyl side, *3 side chain or, on linkers, in order; H or OH if unused. Where a SMILES comes first, the peptide text is derived from it. [ ]: non-standard residue; d: D form. The star is where a group is joined. Ala(4-thiazolyl) = N[C@@H](Cc1cscn1)C(=O)O; X1 = O=C([C@H](Cc1ccc(Br)s1)N[*:1])[*:2]; Ala(cHept) = N[C@@H](CC1CCCCCC1)C(=O)O; 1Nal = N[C@@H](Cc1cccc2ccccc12)C(=O)O; Ala(cPent) = N[C@@H](CC1CCCC1)C(=O)O; Met(O2) = CS(=O)(=O)CC[C@H](N)C(=O)O; X2 = C=C(Br)C[C@H](N[*:1])C(=O)[*:2]; Gly(octyl) = CCCCCCCC[C@H](N)C(=O)O; Gly(cPent) = N[C@H](C(=O)O)C1CCCC1; Ala(cPr) = N[C@@H](CC1CC1)C(=O)O; tBuAla = CC(C)(C)C[C@H](N)C(=O)O; Met(O) = CS(=O)CC[C@H](N)C(=O)O; 2Thi = N[C@@H](Cc1cccs1)C(=O)O; Cha = N[C@@H](CC1CCCCC1)C(=O)O; Cba = N[C@@H](CC1CCC1)C(=O)O; Tle = CC(C)(C)[C@H](N)C(=O)O; Ac8c = NC1(C(=O)O)CCCCCCC1; Cbz = O=C(OCc1ccccc1)*

What follows are compounds tested against Adenomatous polyposis coli protein (Homo sapiens, UniProt P25054) (assay: Binding affinity to APC protein (303 to 739 residues) (unknown origin) incubated for 60 mins followed by probe addition and measured after 60 mins by competitive fluorescence polarization assay).
Method in brief: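 Peptide in DMSO preincubated with protein 60 min at room temperature with shaking; probe added, then 60 min more. Controls: blank, tracer only, complex only. IC50 from dose-response curves, mean of three independent experiments.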

Chain of Adenomatous polyposis coli protein (P25054 whole entry, the tested form may be a part): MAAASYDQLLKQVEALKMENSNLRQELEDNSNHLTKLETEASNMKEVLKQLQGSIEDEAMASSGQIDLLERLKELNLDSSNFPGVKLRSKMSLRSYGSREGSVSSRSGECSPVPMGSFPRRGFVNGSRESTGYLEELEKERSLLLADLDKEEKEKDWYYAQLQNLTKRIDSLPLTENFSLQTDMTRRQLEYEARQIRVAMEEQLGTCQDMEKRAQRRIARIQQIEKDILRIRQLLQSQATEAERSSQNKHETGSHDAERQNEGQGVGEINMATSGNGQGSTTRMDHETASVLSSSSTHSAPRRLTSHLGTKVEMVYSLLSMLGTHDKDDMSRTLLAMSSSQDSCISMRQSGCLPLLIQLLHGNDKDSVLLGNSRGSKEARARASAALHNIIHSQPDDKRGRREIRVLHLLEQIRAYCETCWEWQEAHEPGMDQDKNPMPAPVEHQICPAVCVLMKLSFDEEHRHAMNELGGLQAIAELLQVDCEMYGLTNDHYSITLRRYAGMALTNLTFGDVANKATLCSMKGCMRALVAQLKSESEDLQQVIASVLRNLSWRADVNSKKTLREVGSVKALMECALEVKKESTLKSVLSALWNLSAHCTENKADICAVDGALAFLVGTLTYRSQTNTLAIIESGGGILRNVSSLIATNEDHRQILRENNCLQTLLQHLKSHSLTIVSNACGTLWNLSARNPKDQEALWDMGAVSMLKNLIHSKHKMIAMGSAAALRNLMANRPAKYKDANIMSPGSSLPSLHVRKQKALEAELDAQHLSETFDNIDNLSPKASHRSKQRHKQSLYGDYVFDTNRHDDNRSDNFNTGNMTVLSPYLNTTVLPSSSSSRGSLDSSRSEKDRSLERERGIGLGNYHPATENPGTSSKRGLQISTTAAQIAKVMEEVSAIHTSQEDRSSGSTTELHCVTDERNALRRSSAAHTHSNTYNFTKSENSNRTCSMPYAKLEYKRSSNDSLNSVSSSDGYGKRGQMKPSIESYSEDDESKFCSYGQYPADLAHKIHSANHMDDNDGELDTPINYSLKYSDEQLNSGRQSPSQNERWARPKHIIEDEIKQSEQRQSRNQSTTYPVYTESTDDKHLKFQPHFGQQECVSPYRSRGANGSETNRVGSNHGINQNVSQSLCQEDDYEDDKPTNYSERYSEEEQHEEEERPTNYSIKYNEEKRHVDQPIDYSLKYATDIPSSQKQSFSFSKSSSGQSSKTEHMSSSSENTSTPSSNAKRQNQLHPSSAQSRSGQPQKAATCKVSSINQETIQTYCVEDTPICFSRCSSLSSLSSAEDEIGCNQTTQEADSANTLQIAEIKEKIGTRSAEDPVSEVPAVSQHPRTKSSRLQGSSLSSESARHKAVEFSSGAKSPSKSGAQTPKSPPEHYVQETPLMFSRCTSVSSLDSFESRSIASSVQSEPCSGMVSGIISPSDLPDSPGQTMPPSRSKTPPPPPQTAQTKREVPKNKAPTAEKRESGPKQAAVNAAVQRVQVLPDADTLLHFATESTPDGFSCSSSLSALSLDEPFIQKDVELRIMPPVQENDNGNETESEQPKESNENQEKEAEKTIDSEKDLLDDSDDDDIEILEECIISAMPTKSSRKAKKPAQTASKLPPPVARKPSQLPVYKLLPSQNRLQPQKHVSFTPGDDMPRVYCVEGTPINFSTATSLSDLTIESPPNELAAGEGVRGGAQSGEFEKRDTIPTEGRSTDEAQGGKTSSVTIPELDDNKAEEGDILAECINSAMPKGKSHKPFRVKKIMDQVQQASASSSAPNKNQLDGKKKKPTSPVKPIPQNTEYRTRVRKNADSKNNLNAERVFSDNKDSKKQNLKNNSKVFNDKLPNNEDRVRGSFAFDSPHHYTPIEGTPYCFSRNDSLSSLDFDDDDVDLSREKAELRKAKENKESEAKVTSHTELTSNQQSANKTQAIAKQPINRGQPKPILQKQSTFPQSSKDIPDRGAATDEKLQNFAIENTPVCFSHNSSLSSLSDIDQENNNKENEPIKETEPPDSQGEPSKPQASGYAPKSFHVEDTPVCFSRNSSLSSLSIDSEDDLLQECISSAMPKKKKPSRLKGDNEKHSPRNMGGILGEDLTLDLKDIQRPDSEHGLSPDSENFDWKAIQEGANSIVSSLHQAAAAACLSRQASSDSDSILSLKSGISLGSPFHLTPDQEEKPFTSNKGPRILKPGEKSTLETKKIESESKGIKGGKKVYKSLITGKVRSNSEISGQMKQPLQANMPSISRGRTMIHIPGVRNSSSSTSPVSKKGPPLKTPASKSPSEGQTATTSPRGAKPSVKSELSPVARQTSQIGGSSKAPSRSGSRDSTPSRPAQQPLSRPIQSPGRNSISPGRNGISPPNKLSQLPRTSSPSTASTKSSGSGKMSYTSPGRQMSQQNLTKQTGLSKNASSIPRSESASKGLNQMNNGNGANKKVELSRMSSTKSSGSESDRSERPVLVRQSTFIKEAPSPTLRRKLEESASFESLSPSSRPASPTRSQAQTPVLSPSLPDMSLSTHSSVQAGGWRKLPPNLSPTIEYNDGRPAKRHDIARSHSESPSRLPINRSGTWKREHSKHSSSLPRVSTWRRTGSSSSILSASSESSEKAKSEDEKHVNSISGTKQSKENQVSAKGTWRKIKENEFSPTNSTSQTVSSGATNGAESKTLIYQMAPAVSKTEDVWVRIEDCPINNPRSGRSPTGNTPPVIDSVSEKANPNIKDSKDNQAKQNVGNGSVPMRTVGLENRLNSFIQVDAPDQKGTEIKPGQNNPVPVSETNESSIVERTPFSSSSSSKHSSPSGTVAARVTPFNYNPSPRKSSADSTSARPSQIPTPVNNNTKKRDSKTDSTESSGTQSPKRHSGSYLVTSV

| Compound | IC50 [µM] |
| --- | --- |
| CCCCCCCC[C@H](NC(=O)[C@H](CO)NC(=O)[C@H](CCC(=O)O)NC(=O)CNC(=O)[C@H](C)NC(=O)OCc1ccccc1)C(=O)N[C@@H](Cc1ccc(O)cc1)C(=O)N[C@@H](CCC(=O)O)C(N)=O (Cbz-AGES[Gly(octyl)]YE-NH2) | 3.02 |
| C[C@H](NC(=O)OCc1ccccc1)C(=O)NCC(=O)N[C@@H](CCC(=O)O)C(=O)N[C@@H](CO)C(=O)N[C@@H](CC1CCCCC1)C(=O)N[C@@H](Cc1ccc(O)cc1)C(=O)N[C@@H](CCC(=O)O)C(N)=O (Cbz-AGES[Cha]YE-NH2) | 1.3 |
| CC(C)C[C@H](NC(=O)[C@H](CS)NC(=O)[C@H](CCC(=O)O)NC(=O)CNC(=O)[C@H](C)NC(=O)OCc1ccccc1)C(=O)N[C@@H](Cc1ccc(O)cc1)C(=O)N[C@@H](CCC(=O)O)C(N)=O (Cbz-AGECLYE-NH2) | 1.51 |
| C[C@H](NC(=O)OCc1ccccc1)C(=O)NCC(=O)N[C@@H](CCC(=O)O)C(=O)N[C@@H](CO)C(=O)N[C@@H](CC1CCCCCC1)C(=O)N[C@@H](Cc1ccc(O)cc1)C(=O)N[C@@H](CCC(=O)O)C(N)=O (Cbz-AGES[Ala(cHept)]YE-NH2) | 1.94 |
| C[C@H](NC(=O)OCc1ccccc1)C(=O)NCC(=O)N[C@@H](CCC(=O)O)C(=O)N[C@@H](C)C(=O)N[C@@H](CC1CCCC1)C(=O)N[C@@H](Cc1ccc(O)cc1)C(=O)N[C@@H](CCC(=O)O)C(N)=O (Cbz-AGEA[Ala(cPent)]YE-NH2) | 0.57 |
| C[C@H](NC(=O)OCc1ccccc1)C(=O)NCC(=O)N[C@@H](CCC(=O)O)C(=O)N[C@@H](CO)C(=O)N[C@H](C(=O)N[C@@H](Cc1ccc(O)cc1)C(=O)N[C@@H](CCC(=O)O)C(N)=O)C(C)(C)C (Cbz-AGES[Tle]YE-NH2) | 31.5 |
| C[C@H](NC(=O)OCc1ccccc1)C(=O)NCC(=O)N[C@@H](CCC(=O)O)C(=O)N[C@@H](CO)C(=O)N[C@H](C(=O)N[C@@H](Cc1ccc(O)cc1)C(=O)N[C@@H](CCC(=O)O)C(N)=O)C1CCCC1 (Cbz-AGES[Gly(cPent)]YE-NH2) | 4.07 |
| CC(C)C[C@H](NC(=O)[C@H](CC(N)=O)NC(=O)[C@H](CCC(=O)O)NC(=O)CNC(=O)[C@H](C)NC(=O)OCc1ccccc1)C(=O)N[C@@H](Cc1ccc(O)cc1)C(=O)N[C@@H](CCC(=O)O)C(N)=O (Cbz-AGENLYE-NH2) | 5.19 |
| C[C@H](NC(=O)OCc1ccccc1)C(=O)NCC(=O)N[C@@H](CCC(=O)O)C(=O)N[C@@H](CO)C(=O)N[C@@H](Cc1cccc2ccccc12)C(=O)N[C@@H](Cc1ccc(O)cc1)C(=O)N[C@@H](CCC(=O)O)C(N)=O (Cbz-AGES[1Nal]YE-NH2) | 10.1 |
| C[C@H](NC(=O)OCc1ccccc1)C(=O)NCC(=O)N[C@@H](CCC(=O)O)C(=O)N[C@@H](CO)C(=O)NC1(C(=O)N[C@@H](Cc2ccc(O)cc2)C(=O)N[C@@H](CCC(=O)O)C(N)=O)CCCCCCC1 (Cbz-AGES[Ac8c]YE-NH2) | 10.3 |
| CC[C@H](C)[C@H](NC(=O)[C@H](CO)NC(=O)[C@H](CCC(=O)O)NC(=O)CNC(=O)[C@H](C)NC(=O)OCc1ccccc1)C(=O)N[C@@H](Cc1ccc(O)cc1)C(=O)N[C@@H](CCC(=O)O)C(N)=O (Cbz-AGESIYE-NH2) | 3.85 |
| C[C@H](NC(=O)OCc1ccccc1)C(=O)NCC(=O)N[C@@H](CCC(=O)O)C(=O)N[C@@H](CO)C(=O)N[C@@H](CC1CCCC1)C(=O)N[C@@H](Cc1ccc(O)cc1)C(=O)N[C@@H](CCC(=O)O)C(N)=O (Cbz-AGES[Ala(cPent)]YE-NH2) | 0.62 |

Second part, the compound after the results:

| IC50 [µM] | Compound |
| --- | --- |
| 13.9 | C[C@H](NC(=O)OCc1ccccc1)C(=O)NCC(=O)N[C@@H](CCC(=O)O)C(=O)N[C@@H](CO)C(=O)N[C@@H](CC[S+](C)[O-])C(=O)N[C@@H](Cc1ccc(O)cc1)C(=O)N[C@@H](CCC(=O)O)C(N)=O (stereo partly specified) (Cbz-AGES[Met(O)]YE-NH2) |
| 1.53 | C[C@H](NC(=O)OCc1ccccc1)C(=O)NCC(=O)N[C@@H](CCC(=O)O)C(=O)N[C@@H](CO)C(=O)N[C@@H](CC1CCC1)C(=O)N[C@@H](Cc1ccc(O)cc1)C(=O)N[C@@H](CCC(=O)O)C(N)=O (Cbz-AGES[Cba]YE-NH2) |
| 4.01 | C[C@H](NC(=O)OCc1ccccc1)C(=O)NCC(=O)N[C@@H](CCC(=O)O)C(=O)N[C@@H](CO)C(=O)N[C@@H](Cc1cccs1)C(=O)N[C@@H](Cc1ccc(O)cc1)C(=O)N[C@@H](CCC(=O)O)C(N)=O (Cbz-AGES[2Thi]YE-NH2) |
| 5 | C[C@H](NC(=O)OCc1ccccc1)C(=O)NCC(=O)N[C@@H](CCC(=O)O)C(=O)N[C@@H](CO)C(=O)N[C@@H](Cc1ccc(Br)s1)C(=O)N[C@@H](Cc1ccc(O)cc1)C(=O)N[C@@H](CCC(=O)O)C(N)=O (Cbz-AGES[X1]YE-NH2) |
| 1.26 | C[C@H](NC(=O)OCc1ccccc1)C(=O)NCC(=O)N[C@@H](CCC(=O)O)C(=O)N[C@@H](CO)C(=O)N[C@@H](CC1CC1)C(=O)N[C@@H](Cc1ccc(O)cc1)C(=O)N[C@@H](CCC(=O)O)C(N)=O (Cbz-AGES[Ala(cPr)]YE-NH2) |
| 50.6 | C[C@H](NC(=O)OCc1ccccc1)C(=O)NCC(=O)N[C@@H](CCC(=O)O)C(=O)N[C@@H](CO)C(=O)N[C@@H](Cc1c[nH]cn1)C(=O)N[C@@H](Cc1ccc(O)cc1)C(=O)N[C@@H](CCC(=O)O)C(N)=O (Cbz-AGESHYE-NH2) |
| 5.07 | C[C@H](NC(=O)OCc1ccccc1)C(=O)NCC(=O)N[C@@H](CCC(=O)O)C(=O)N[C@@H](CO)C(=O)N[C@@H](Cc1ccc(O)cc1)C(=O)N[C@@H](Cc1ccc(O)cc1)C(=O)N[C@@H](CCC(=O)O)C(N)=O (Cbz-AGESYYE-NH2) |
| 12.4 | CC(C)[C@H](NC(=O)[C@H](CO)NC(=O)[C@H](CCC(=O)O)NC(=O)CNC(=O)[C@H](C)NC(=O)OCc1ccccc1)C(=O)N[C@@H](Cc1ccc(O)cc1)C(=O)N[C@@H](CCC(=O)O)C(N)=O (Cbz-AGESVYE-NH2) |
| 1.82 | C=C(Br)C[C@H](NC(=O)[C@H](CO)NC(=O)[C@H](CCC(=O)O)NC(=O)CNC(=O)[C@H](C)NC(=O)OCc1ccccc1)C(=O)N[C@@H](Cc1ccc(O)cc1)C(=O)N[C@@H](CCC(=O)O)C(N)=O (Cbz-AGES[X2]YE-NH2) |
| 1.78 | C[C@H](NC(=O)OCc1ccccc1)C(=O)NCC(=O)N[C@@H](CCC(=O)O)C(=O)N[C@@H](CO)C(=O)N[C@@H](CC(C)(C)C)C(=O)N[C@@H](Cc1ccc(O)cc1)C(=O)N[C@@H](CCC(=O)O)C(N)=O (Cbz-AGES[tBuAla]YE-NH2) |
| 5.73 | C[C@H](NC(=O)OCc1ccccc1)C(=O)NCC(=O)N[C@@H](CCC(=O)O)C(=O)N[C@@H](CO)C(=O)N[C@@H](CCS(C)(=O)=O)C(=O)N[C@@H](Cc1ccc(O)cc1)C(=O)N[C@@H](CCC(=O)O)C(N)=O (Cbz-AGES[Met(O2)]YE-NH2) |
| 16.4 | C[C@H](NC(=O)OCc1ccccc1)C(=O)NCC(=O)N[C@@H](CCC(=O)O)C(=O)N[C@@H](CO)C(=O)N[C@@H](Cc1cscn1)C(=O)N[C@@H](Cc1ccc(O)cc1)C(=O)N[C@@H](CCC(=O)O)C(N)=O (Cbz-AGES[Ala(4-thiazolyl)]YE-NH2) |
| 3.3 | CSCC[C@H](NC(=O)[C@H](CO)NC(=O)[C@H](CCC(=O)O)NC(=O)CNC(=O)[C@H](C)NC(=O)OCc1ccccc1)C(=O)N[C@@H](Cc1ccc(O)cc1)C(=O)N[C@@H](CCC(=O)O)C(N)=O (Cbz-AGESMYE-NH2) |
| 4.36 | C[C@H](NC(=O)OCc1ccccc1)C(=O)NCC(=O)N[C@@H](CCC(=O)O)C(=O)N[C@@H](CO)C(=O)N[C@@H](Cc1ccccc1)C(=O)N[C@@H](Cc1ccc(O)cc1)C(=O)N[C@@H](CCC(=O)O)C(N)=O (Cbz-AGESFYE-NH2) |
